From PubChem BioAssay
SENP7 block – SENP7 protease inhibition; 1.5% of 330,000 active; Q9BQF6; inhibition, % at 5 µM; recombinant SENP7, Z-RLRGG-aminoluciferin luminescence, 40 min;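 active = inhibition above about 50% at the single test dose, limit read from the data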
SENP8 block-1 – inhibitors of human SENP8 protease | Q96LD8 | purified SENP8, Z-RLRGG-aminoluciferin cleavage, luminescence | inhibition, % at 10 µM | 1.2% of 330,000 active | AID 2540; in the data active = inhibition above about 50%
Platelet DG rel – platelet dense granule release activity; human platelet-rich plasma, SFLLRN dense granule ATP release, luminescence; inhibition, %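 (compounds screened at 7.5 µM in platelet-rich plasma)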; 0.22% of 300,000 active;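 active = mean replicate score, as percent of positive control, at or above 50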
SENP6 block – inhibitors of human SENP6 protease | AID 2599 | inhibition, % at 10 µM | 1.8% of 330,000 active | Q9GZR1 | Recombinant SENP6 catalytic domain, aminoluciferin luminescence;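 active = inhibition above about 50% at the single tested dose, limit read from the data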
Target sequence (Q9GZR1 628-1112 limits assumed): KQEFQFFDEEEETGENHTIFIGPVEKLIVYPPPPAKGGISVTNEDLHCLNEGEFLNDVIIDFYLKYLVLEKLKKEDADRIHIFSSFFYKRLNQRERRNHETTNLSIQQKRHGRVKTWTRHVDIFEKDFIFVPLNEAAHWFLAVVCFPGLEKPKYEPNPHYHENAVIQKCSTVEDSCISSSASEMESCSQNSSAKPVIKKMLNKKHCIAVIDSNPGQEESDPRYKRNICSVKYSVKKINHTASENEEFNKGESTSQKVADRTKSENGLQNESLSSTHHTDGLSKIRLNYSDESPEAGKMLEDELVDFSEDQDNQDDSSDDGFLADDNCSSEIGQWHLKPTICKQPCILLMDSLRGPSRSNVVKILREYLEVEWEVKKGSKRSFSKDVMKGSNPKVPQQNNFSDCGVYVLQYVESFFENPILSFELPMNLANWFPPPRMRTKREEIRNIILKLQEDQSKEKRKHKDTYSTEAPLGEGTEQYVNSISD
SENP8 block-2 – SENP8 (human) protease inhibition; Q96LD8; recombinant SENP8, Nedd8 substrate fluorescence; inhibition, % at 20 µM; 0.64% of 360,000 active; in the data active = inhibition mostly above about 40%, no sharp cut-off; inactive = mostly below about 27%
SENP1 inh – SENP1 (human) catalytic domain inhibition; Q9P0U3; recombinant SENP1 catalytic domain, CyPet-SUMO1-YPet FRET cleavage; inhibition, % at 10 µM; 0.21% of 360,000 active; AID 624204;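 active = inhibition at least 30% at 10 µM, raw YFP signal under a set limit, fluorescence ratio 0.5 to 1.5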
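material = recombinant human SENP1 catalytic domain, His6-tagged | quantity = 20 pM enzyme | reagent = 25 nM SUMO1 FRET substrate | compound dosing = 10 µM single point, 0.5% DMSO | timing = 50 min enzyme reaction, room temperature, light-protected | detection = FRET, CFP and YFP emission | control set = no-enzyme low, enzyme-DMSO high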
SENP8 conf – confirmation of human SENP8 protease inhibitors; shares compounds with SENP7 block; Recombinant SENP8, Z-RLRGG-aminoluciferin luminescence, 60 min; inhibition, % at 12.5 µM; 40% of 6,200 active;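 active = mean inhibition across replicates above about 50%, limit read from the data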
SENP6 conf – human SENP6 inhibition, confirmed | 58% of 6,200 active | shares compounds with SENP7 block | inhibition, % at 12.5 µM | recombinant SENP6, Z-RLRGG-aminoluciferin luminescence
SENP7 confirm – confirmation of human SENP7 protease inhibitors | shares compounds with SENP7 block | recombinant SENP7, Z-RLRGG-aminoluciferin luminescence, 40 min | inhibition, % at 12.5 µM | 69% of 6,200 active | AID 488917
Casp3 SENP sel – inhibits human caspase-3 in SENP selectivity test. shares compounds with SENP7 block. purified caspase-3, Z-DEVD-aminoluciferin luminescence, 60 min. inhibition, % at 12.5 µM. 60% of 6,200 active. AID 488918;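 active = mean inhibition above about 50%, limit read from the data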
Target sequence (P42574 28-227 limits assumed): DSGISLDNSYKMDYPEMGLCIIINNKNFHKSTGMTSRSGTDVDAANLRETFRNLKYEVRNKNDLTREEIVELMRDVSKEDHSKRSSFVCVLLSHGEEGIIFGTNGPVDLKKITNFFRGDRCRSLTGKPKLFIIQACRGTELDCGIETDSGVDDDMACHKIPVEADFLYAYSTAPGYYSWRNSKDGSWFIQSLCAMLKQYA
Luc interf – luminescence interference (SENP counter-screen); shares compounds with SENP7 block; Pre-incubated SENP8/Z-RLRGG-aminoluciferin, luciferase luminescence interference; inhibition, % at 12.5 µM; 39% of 6,200 active; AID 488919;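 active = mean inhibition above about 50% when retested at one dose, limit read from the data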
Of the large screens only hits and unclear results are named; the others gave an inactive call (follow-up assays come after a bar, where shown). An excerpt weighted towards active compounds, which were near 2.6% of everything screened.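 The calls were made as follows, unless noted: active = mean inhibition above about 50% in the one-dose retest (limit read from the data); inactive = the rest.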

COCCNC(=O)C1(C)CCCN(CC(=O)c2ccc(OC)cc2)C1 (stereo not given)	none (no result: SENP7 block, SENP8 block-1, Platelet DG rel, SENP6 block)
CCc1nn2c(=O)cc(COC(=O)c3cc(Cl)c(OC)c(OC)c3)nc2s1	none (no result: Platelet DG rel)
Clc1ccc(OCc2nc(-c3ccncc3)no2)c(Br)c1	none
O=C(OCc1nc2ccccc2s1)c1ccccc1O	SENP7 block 86, SENP8 block-1 85, SENP6 block 92 | SENP8 conf 89 | SENP6 conf 90 | SENP7 confirm 98 | Casp3 SENP sel 83 | Luc interf 74
CCc1ccc(C(=O)COC(=O)c2n[nH]c3ccccc23)cc1	SENP7 block 74, SENP8 block-1 77 | SENP8 conf inactive | SENP6 conf 78 | SENP7 confirm 93 | Casp3 SENP sel 61 | Luc interf inactive
Cc1ccc(-c2csc3nc[nH]c(=O)c23)cc1	none
CCc1ccc(/C=C2\SC(=S)N(CCCC(=O)Nc3ccc(C(=O)O)cc3)C2=O)cc1	SENP7 block 83, SENP8 block-1 94, SENP6 block 92 | SENP8 conf 93 | SENP6 conf 97 | SENP7 confirm 98 | Casp3 SENP sel 77 | Luc interf 55
Cc1ccc(C(=O)CC2SC(N)=NC2=O)cc1 (stereo not given)	SENP7 block 77 | SENP8 conf inactive | SENP6 conf inactive | SENP7 confirm inactive | Casp3 SENP sel inactive | Luc interf inactive
CC(C)c1nnc(NC(=O)CCC2CCCCC2)s1	none
O=C(CCN1C(=O)/C(=C/c2ccccc2F)SC1=S)NCCCN1CCOCC1	none
NC(=O)c1nsc(C(=O)N(CC(=O)NC2CCCC2)Cc2ccc3c(c2)OCO3)c1N	none
COc1ccc2nc(Nc3ccccc3OC)sc2c1	SENP7 block 98, SENP8 block-1 92, SENP6 block 92 | SENP8 conf 96 | SENP6 conf 96 | SENP7 confirm 101 | Casp3 SENP sel 91 | Luc interf 87
Cc1csc(NC(=O)CSC2=NS(=O)(=O)c3cc(F)ccc3N2)n1	none
COc1cc(/C=C(\C#N)c2nc3ccccc3o2)ccc1O	SENP7 block 80, SENP8 block-1 90, SENP6 block 95 | SENP8 conf 94 | SENP6 conf 94 | SENP7 confirm 99 | Casp3 SENP sel 86 | Luc interf inactive
CC(=O)N1CCn2c3c(c4cc(C)ccc42)CCCC31 (stereo not given)	none
CCCCN(C(=O)c1ccc(NC2CC2)c([N+](=O)[O-])c1)c1c(N)n(CC(C)C)c(=O)[nH]c1=O	none (no result: Platelet DG rel)
CCC1CSC(Nc2ccc(C(=O)/C=C/c3cccc(C)c3)cc2)=N1 (stereo not given)	SENP6 block 53.8 | SENP8 conf inactive | SENP6 conf inactive | SENP7 confirm inactive | Casp3 SENP sel inactive | Luc interf inactive
CCOc1ccc(C(=O)Nc2ccc(C(F)(F)F)n(C)c2=O)cc1	none
NC(=O)c1cccc(-c2noc(-c3ccccc3F)n2)c1	SENP7 block 57, SENP8 block-1 56, SENP6 block 74 (no result: Platelet DG rel) | SENP8 conf inactive | SENP6 conf 52 | SENP7 confirm 81 | Casp3 SENP sel 66 | Luc interf inactive
CCOCCn1cnc2sc(C(=O)Nc3nc(C)c(C(=O)OCC)s3)c(C)c2c1=O	SENP7 block 82.9, SENP8 block-1 79.3, SENP6 block 52.8 (no result: Platelet DG rel, SENP8 block-2, SENP1 inh) | SENP8 conf inactive | SENP6 conf inactive | SENP7 confirm inactive | Casp3 SENP sel inactive | Luc interf inactive
O=C1c2cc(O)cc(O)c2C(=O)c2c1cc(O)c([C@@H](CO)CCO)c2O	none
CCN(CC(=O)Nc1ccc(OC)c(Cl)c1)CC(=O)NC(C)C	none
O=C(OCc1nc2ccccc2s1)c1cccs1	SENP6 block 74 | SENP8 conf 63 | SENP6 conf 70 | SENP7 confirm 84 | Casp3 SENP sel inactive | Luc interf 64
Cc1c(NC(=O)C(C)OC(=O)c2cc(Cl)ccc2O)c(=O)n(-c2ccccc2)n1C (stereo not given)	none
CN(C)C(=O)CN1CCN(Cc2nc(CC3CC3)no2)CC1	SENP6 block 73.0 | SENP8 conf inactive | SENP6 conf inactive | SENP7 confirm inactive | Casp3 SENP sel inactive | Luc interf inactive
Cc1ccc(-c2nc3ccsc3c(=O)o2)cc1	SENP7 block 52.2, SENP6 block 55.0 | SENP8 conf inactive | SENP6 conf inactive | SENP7 confirm 67.3 | Casp3 SENP sel inactive | Luc interf 55.9
COc1ccc(-c2noc(CNC(=O)CCCN3C(=O)[C@H]4CC=CC[C@H]4C3=O)n2)cc1	none
Clc1ccc(-c2nc(-c3ccccn3)no2)cc1Cl	SENP7 block 98, SENP8 block-1 96, SENP6 block 92 | SENP8 conf 91 | SENP6 conf 94 | SENP7 confirm 98 | Casp3 SENP sel 93 | Luc interf 76
COc1ccc(Cn2c3ccc(OC)cc3c3nc4ccccc4nc32)cc1	none
Cc1ccc(S(=O)(=O)N2C[C@@H]3[C@H]4CC[C@H](C4)[C@@H]3[C@@H](C)[C@@H]2c2ccn([Si](C(C)C)(C(C)C)C(C)C)c2)cc1	none (no result: SENP8 block-1, Platelet DG rel, SENP6 block)
CC1CN(C2=Nc3cccc4cccc2c34)CC(C)O1 (stereo not given)	none
CCOc1cc2c(C#N)c(N(CC)CC)nc(N)c2c(N)n1	SENP6 block 72.3 | SENP8 conf inactive | SENP6 conf inactive | SENP7 confirm inactive | Casp3 SENP sel inactive | Luc interf inactive
COc1ccccc1/C=C1/C(=O)N(c2ccccc2)N=C1C	SENP7 block 60 | SENP8 conf inactive | SENP6 conf inactive | SENP7 confirm inactive | Casp3 SENP sel inactive | Luc interf inactive
Nc1cc(OCC(F)(F)F)cc([N+](=O)[O-])c1	none
Cc1nnc(NC(=O)c2ccc3ccccc3c2)s1	SENP7 block 58 | SENP8 conf inactive | SENP6 conf inactive | SENP7 confirm inactive | Casp3 SENP sel inactive | Luc interf inactive
c1cc2c(c(CC3CO3)c1CC1CO1)OCCOCCOCCOCCO2 (stereo not given)	none (no result: SENP7 block, SENP8 block-1, Platelet DG rel, SENP6 block)
COC(=O)[C@@H](Cc1c[nH]c2ccccc12)NC(=O)CNC(=O)c1ccccc1OC	none
Cc1nc2sccn2c(=O)c1S(=O)(=O)NCc1ccccc1Cl	none
